Source: ChEMBL document CHEMBL1133584, “Potent and selective non-peptidic inhibitors of endothelin-converting enzyme-1 with sustained duration of action” (J Med Chem, 2000)

What was measured:
Neprilysin = target: T1, Neprilysin (Rattus norvegicus, UniProt P07861); assay: In vitro inhibition of rat neutral endopeptidase
T1 sequence (P07861 whole entry): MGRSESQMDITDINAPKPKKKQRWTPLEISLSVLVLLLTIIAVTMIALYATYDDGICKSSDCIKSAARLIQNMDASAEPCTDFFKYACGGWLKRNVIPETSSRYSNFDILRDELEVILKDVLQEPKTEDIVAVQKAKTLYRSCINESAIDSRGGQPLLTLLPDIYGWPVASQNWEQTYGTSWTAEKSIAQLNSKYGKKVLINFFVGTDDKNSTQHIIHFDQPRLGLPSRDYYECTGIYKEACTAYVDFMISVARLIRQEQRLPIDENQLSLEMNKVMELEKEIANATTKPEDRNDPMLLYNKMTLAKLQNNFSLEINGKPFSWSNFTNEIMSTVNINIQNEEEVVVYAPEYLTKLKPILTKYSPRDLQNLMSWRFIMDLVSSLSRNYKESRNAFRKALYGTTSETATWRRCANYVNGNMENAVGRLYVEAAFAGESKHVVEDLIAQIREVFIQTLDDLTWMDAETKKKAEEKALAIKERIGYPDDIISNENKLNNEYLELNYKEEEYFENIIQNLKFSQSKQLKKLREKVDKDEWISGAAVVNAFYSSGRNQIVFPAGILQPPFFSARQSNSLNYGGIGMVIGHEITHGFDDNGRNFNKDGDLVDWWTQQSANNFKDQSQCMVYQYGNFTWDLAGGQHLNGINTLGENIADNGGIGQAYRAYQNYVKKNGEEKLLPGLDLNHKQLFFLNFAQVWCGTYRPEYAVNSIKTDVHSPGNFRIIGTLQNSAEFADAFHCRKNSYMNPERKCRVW

[1] = target: T2, Endothelin-converting enzyme 1 (Homo sapiens, UniProt P42892); assay: In Vitro inhibition of recombinant human endothelin converting enzyme-1
T2 sequence (P42892 whole entry): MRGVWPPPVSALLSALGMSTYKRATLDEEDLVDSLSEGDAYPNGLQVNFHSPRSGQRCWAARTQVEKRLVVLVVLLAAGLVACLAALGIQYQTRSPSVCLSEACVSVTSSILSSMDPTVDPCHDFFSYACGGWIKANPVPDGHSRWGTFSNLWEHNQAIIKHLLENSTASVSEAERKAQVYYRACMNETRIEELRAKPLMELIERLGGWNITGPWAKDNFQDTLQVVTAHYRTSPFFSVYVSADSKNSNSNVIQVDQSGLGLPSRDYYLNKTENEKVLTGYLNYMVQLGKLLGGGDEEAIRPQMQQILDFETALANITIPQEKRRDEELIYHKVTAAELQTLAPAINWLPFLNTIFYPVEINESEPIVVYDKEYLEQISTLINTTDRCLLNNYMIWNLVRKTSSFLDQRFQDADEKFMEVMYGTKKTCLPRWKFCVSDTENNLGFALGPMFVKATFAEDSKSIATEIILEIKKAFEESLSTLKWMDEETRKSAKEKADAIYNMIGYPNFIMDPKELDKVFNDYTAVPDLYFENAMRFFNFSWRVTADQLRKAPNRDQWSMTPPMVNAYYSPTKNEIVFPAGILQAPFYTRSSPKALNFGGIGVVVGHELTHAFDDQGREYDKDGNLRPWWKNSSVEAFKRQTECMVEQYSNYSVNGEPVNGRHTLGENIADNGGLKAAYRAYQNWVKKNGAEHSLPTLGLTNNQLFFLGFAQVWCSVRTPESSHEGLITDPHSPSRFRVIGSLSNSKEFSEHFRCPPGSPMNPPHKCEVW
How it was run: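 Enzyme was human recombinant ECE-1a from membranes of CHO cells expressing it. The IC50 was determined by the assay method of earlier work.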

[2] = Selectivity ratio of IC50 NEP/IC50 ECE
How it was run: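 ECE selectivity was the ratio of IC50 against rat kidney cortex NEP 24.11 to IC50 against CHO-membrane human recombinant ECE-1a.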

[3] = target: T3, Endothelin-converting enzyme 1 (Homo sapiens) (UniProt P42892); assay: Inhibition of Endothelin-converting enzyme 1 activity at a concentration of 1 uM
T3 sequence (whole entry): T2 sequence (P42892 whole entry)
How it was run: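 Human recombinant ECE-1a came from CHO cell membranes. Activity was measured with test compound at 1 µM and expressed as percent inhibition.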

SMILES | IC50 (Neprilysin) | IC50 [1] | Selectivity [2] | inhibition [3]
O=P(O)(O)CNC(Cc1ccc2c(c1)oc1ccccc12)c1nnn[nH]1 (stereo not drawn) | 114 nM | 6 nM | 19 | –
Cn1c2ccccc2c2ccc(CC(NCP(=O)(O)O)c3nnn[nH]3)cc21 (stereo not drawn) | 140 nM | > 4000 nM | < 0.03 | –
O=C(O)[C@H](Cc1ccc2c(c1)oc1ccccc12)NC(=O)[C@H](Cc1ccc2c(c1)oc1ccccc12)NCP(=O)(O)O | 2.7 nM | 6.4 nM | 0.42 | 95%
O=P(O)(O)CNC(Cc1ccc2c(c1)Cc1ccccc1-2)c1nnn[nH]1 (stereo not drawn) | 450 nM | 520 nM | 0.9 | –
O=C(O)C(Cc1ccccc1)NC(=O)[C@H](Cc1ccc2c(c1)oc1ccccc12)NCP(=O)(O)O (stereo partly drawn) | 12 nM | 23 nM | 0.5 | 91%

Results, then the compound that gave them:

IC50 (Neprilysin) | IC50 [1] | Selectivity [2] | inhibition [3] | SMILES
2300 nM | 22 nM | 104 | 92% | O=C(O)[C@H](Cc1ccc2c(c1)oc1ccccc12)NCP(=O)(O)O
31 nM | 13 nM | 2.3 | 92% | CC(C)CC(NC(=O)[C@H](Cc1ccc2c(c1)oc1ccccc12)NCP(=O)(O)O)C(=O)O (stereo partly drawn)
230 nM | 30 nM | 7.7 | – | O=C1c2ccccc2-c2ccc(CC(NCP(=O)(O)O)c3nnn[nH]3)cc21 (stereo not drawn)
> 16000 nM | 65 nM | > 286 | 89% | CC(C)CCCC(N[C@@H](Cc1ccc2c(c1)oc1ccccc12)C(=O)O)P(=O)(O)O (stereo partly drawn)
18000 nM | 22 nM | 818 | 92% | COc1cc(CCC(N[C@@H](Cc2ccc3c(c2)oc2ccccc23)C(=O)O)P(=O)(O)O)cc(OC)c1OC (stereo partly drawn)
> 100000 nM | 97 nM | – | – | NCCCCC(N[C@@H](Cc1ccc2c(c1)oc1ccccc12)C(=O)O)P(=O)(O)O (stereo in doubt; 40o')
